Results: ChEMBL document CHEMBL1764950, “Diphenylamine-based retinoid antagonists: regulation of RAR and RXR function depending on the N-substituent” (Bioorg Med Chem, 2011)
Active and inactive are the calls of the source. No cut-off for these calls is given here.

Tests used:
HL-60 [1] = experiment: Inhibition of Am80-induced cell differentiation in human HL60 cells at 1 x 10^-6 M after 4 days by NBT reduction assay; assay type: functional; conditions: HL-60, 96 h
How it was run: (§1)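 Cells were co-treated with 3.3 × 10⁻¹⁰ M Am80 plus test compound (ethanol, final below 0.5%), seeded at about 8 × 10⁴ cells/mL in RPMI1640 with 5% FBS, and held 4 days. The percentage of differentiated cells was determined by NBT/TPA reduction (20 min, 37 °C), counting at least 200 cells.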

HL-60 [2] = experiment: Induction of human HL60 cell differentiation by NBT reduction assay; assay type: functional, cell-based
How it was run: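 HL-60 cells in RPMI1640 with 5% FBS were seeded at about 8 × 10⁴ cells/mL and given compound from a 2 mM ethanol stock (final ethanol below 0.5%) for 4 days. Differentiation was scored by NBT reduction: 20 min at 37 °C with 0.2% NBT and 200 ng/mL TPA, counting formazan-positive cells among at least 200. EC₅₀ is the concentration differentiating 50% of cells with compound alone.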

HL-60 [3] = experiment: Inhibition of Am80-induced cell differentiation in human HL60 cells by NBT reduction assay; assay type: functional, cell-based; how it was run: as §1
[4] = biological target: Retinoic acid receptor RXR-alpha (Mus musculus) (UniProt P28700); experiment: Antagonist activity at mouse RXRalpha expressed in COS-1 cells assessed as inhibition of PA024-induced transactivation by luciferase reporter gene assay
Chain of Retinoic acid receptor RXR-alpha (Mus musculus) (P28700 whole entry, looked up): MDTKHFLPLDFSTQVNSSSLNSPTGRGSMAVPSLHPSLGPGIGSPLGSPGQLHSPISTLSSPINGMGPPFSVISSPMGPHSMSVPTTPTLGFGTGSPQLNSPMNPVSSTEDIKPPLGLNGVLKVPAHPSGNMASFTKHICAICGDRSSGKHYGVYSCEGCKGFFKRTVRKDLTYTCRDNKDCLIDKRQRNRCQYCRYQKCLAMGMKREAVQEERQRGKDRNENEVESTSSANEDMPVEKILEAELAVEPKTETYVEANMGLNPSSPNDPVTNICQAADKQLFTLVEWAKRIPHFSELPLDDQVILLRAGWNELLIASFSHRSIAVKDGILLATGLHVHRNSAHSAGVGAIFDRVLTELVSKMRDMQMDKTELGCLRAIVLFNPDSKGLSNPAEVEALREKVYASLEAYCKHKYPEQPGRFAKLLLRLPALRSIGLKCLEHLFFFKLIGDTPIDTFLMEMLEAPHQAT

[5] = test system: Retinoid X receptor beta (Mus musculus); experiment: Antagonist activity at mouse RXRbeta expressed in COS-1 cells assessed as inhibition of PA024-induced transactivation by luciferase reporter gene assay
[6] = biological target: Retinoic acid receptor beta (Homo sapiens) (UniProt P10826); experiment: Antagonist activity at human RARbeta expressed in COS-1 cells assessed as inhibition of Am80-induced transactivation by luciferase reporter gene assay
Chain of Retinoic acid receptor beta (Homo sapiens) (P10826 whole entry, looked up): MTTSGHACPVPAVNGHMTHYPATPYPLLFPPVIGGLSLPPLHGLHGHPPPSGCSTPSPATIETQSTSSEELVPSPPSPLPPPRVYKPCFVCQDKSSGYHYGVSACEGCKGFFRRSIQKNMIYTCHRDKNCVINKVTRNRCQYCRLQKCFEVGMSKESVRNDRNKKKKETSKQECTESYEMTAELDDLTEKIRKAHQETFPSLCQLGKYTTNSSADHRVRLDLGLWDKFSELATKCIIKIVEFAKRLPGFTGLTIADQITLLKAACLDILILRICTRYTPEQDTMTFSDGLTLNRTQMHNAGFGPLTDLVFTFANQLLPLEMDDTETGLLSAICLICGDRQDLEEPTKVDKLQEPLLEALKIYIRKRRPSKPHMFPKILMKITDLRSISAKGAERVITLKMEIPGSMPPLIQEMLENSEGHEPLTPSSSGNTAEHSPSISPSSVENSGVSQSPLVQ

[7] = test system: Retinoid X receptor gamma (Mus musculus); experiment: Antagonist activity at mouse RXRgamma expressed in COS-1 cells assessed as inhibition of PA024-induced transactivation by luciferase reporter gene assay
[8] = biological target: Retinoic acid receptor alpha (Homo sapiens) (UniProt P10276); experiment: Antagonist activity at human RARalpha expressed in COS-1 cells assessed as inhibition of Am80-induced transactivation by luciferase reporter gene assay
Chain of Retinoic acid receptor alpha (Homo sapiens) (P10276 whole entry, looked up): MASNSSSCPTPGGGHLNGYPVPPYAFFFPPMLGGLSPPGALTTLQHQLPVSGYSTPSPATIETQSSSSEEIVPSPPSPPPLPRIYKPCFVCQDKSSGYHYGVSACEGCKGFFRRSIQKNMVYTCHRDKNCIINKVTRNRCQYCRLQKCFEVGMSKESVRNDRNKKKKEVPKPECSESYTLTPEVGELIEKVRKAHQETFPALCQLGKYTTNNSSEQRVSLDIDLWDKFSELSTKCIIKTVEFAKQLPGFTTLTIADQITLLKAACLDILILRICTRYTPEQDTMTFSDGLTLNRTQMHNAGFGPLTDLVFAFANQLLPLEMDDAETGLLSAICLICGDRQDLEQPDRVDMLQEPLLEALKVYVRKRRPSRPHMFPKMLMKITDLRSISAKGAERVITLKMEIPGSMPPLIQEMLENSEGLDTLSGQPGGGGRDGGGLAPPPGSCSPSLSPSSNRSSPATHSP

HL-60 [9] = experiment: Inhibition of Am80-induced cell differentiation in human HL60 cells at 1 x 10^-7 M after 4 days by NBT reduction assay; assay type: functional; conditions: HL-60, 96 h; how it was run: as §1
[10] = biological target: Retinoic acid receptor gamma (Homo sapiens) (UniProt P13631); experiment: Antagonist activity at human RARgamma expressed in COS-1 cells assessed as inhibition of ATRA-induced transactivation by luciferase reporter gene assay
Chain of Retinoic acid receptor gamma (Homo sapiens) (P13631 whole entry, looked up): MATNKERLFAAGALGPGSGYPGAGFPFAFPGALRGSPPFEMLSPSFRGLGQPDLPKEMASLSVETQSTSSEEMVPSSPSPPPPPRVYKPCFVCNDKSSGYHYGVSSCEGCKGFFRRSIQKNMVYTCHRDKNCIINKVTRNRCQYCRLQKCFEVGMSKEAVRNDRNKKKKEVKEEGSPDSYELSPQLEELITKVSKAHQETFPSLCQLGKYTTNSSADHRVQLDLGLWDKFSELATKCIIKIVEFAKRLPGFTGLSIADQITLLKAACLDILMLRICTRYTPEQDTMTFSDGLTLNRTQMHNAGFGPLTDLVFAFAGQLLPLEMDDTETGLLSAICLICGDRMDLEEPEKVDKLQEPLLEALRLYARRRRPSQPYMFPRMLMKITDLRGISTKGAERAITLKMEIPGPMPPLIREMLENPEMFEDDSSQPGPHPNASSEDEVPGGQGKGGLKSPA

HL-60 [11] = experiment: Synergistic induction of human HL60 cell differentiation in presence of RAR agonist Am80 at 1 X 10^-10 M; assay type: functional
How it was run: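 Synergy was tested in HL-60 cells given test compound together with 1 × 10⁻¹⁰ M Am80 for 4 days, with each agent also assayed alone. Differentiation was scored by NBT reduction (0.2% NBT, 200 ng/mL TPA, 20 min, 37 °C; ≥200 cells). SEC₅₀ is the concentration giving 50% differentiated cells in the presence of Am80.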

Row | Compound | Differentiated cells % at 1 µM (HL-60 [1]) | Activity (HL-60 [2]) | inhibition (HL-60 [3]) | Differentiated cells % at 0.1 µM (HL-60 [9]) | also measured
1 | Cc1ccc(CN(c2ccc(C(=O)O)cc2)c2ccc3c(c2)C(C)(C)CCC3(C)C)cc1 | < 10% | inactive | Dose-dependent effect |  | 
2 | CC1(C)CCC(C)(C)c2cc(N(Cc3ccccc3)c3ccc(C(=O)O)cc3)ccc21 |  | inactive |  |  | 
3 | CCOc1c(F)c(F)c(CN(c2ccc(C(=O)O)cc2)c2ccc3c(c2)C(C)(C)CCC3(C)C)c(F)c1F | < 10% | inactive | Dose-dependent effect | < 10% | inhibition [4]: inactive; inhibition [5]: inactive; inhibition [6]: Dose-dependent effect; inhibition [7]: inactive; inhibition [8]: Dose-dependent effect; inhibition [10]: Dose-dependent effect
4 | CCCCCCCN(c1ccc(C(=O)O)cc1)c1ccc2c(c1)C(C)(C)CCC2(C)C | < 10% | inactive | Dose-dependent effect |  | inhibition [4]: inactive; inhibition [5]: inactive; inhibition [6]: Dose-dependent effect; inhibition [7]: inactive; inhibition [8]: Dose-dependent effect; inhibition [10]: Dose-dependent effect
5 | CC1(C)CCC(C)(C)c2cc(N(Cc3ccc4ccccc4c3)c3ccc(C(=O)O)cc3)ccc21 | < 10% | inactive | Dose-dependent effect | 30% | 
6 | CC1(C)CCC(C)(C)c2cc(N(Cc3ccc(C(F)(F)F)cc3)c3ccc(C(=O)O)cc3)ccc21 | < 10% | inactive | Dose-dependent effect |  | 
7 | CC1(C)CCC(C)(C)c2cc(N(Cc3ccccc3-c3ccccc3)c3ccc(C(=O)O)cc3)ccc21 | < 10% | inactive | Dose-dependent effect | 10% | 
8 | CC1(C)CCC(C)(C)c2cc(N(CC3CC3)c3ccc(C(=O)O)cc3)ccc21 |  |  |  |  | EC50 (HL-60 [2]; hl-60): Not Active; SEC50 (HL-60 [11]): 8.1 ×10⁻¹⁰ M
9 | CC1(C)CCC(C)(C)c2cc(Nc3ccc(C(=O)O)cc3)ccc21 |  |  |  |  | EC50 (HL-60 [2]; Homo sapiens, HL-60, read-out: EC50): 0.68 µM; SEC50 (HL-60 [11]): 2 ×10⁻⁸ M
10 | CCCCCCCCN(c1ccc(C(=O)O)cc1)c1ccc2c(c1)C(C)(C)CCC2(C)C | < 10% | inactive | Dose-dependent effect |  | 
